Measurements from ChEMBL document CHEMBL2417552, “Screen of pseudopeptidic inhibitors of human sirtuins 1-3: two lead compounds with antiproliferative effects in cancer cells” (J Med Chem, 2013).
Activity calls are given as the source filed them. The rule behind the calls is not given here.

Key:
A549 [1] = assay: Cell cycle arrest in human A549 cells assessed as accumulation at G2 phase at 100 uM after 18 hrs by propidium iodide staining-based FACS flow cytometric analysis (reference value: 19.4%); type: functional
[2] = target: T1, NAD-dependent protein deacetylase sirtuin-1 (Homo sapiens) (UniProt Q96EB6); assay: Inhibition of SIRT1 in etoposide-induced human SH-SY5Y cells assessed as increase in p53 acetylation at Lys382 at 20 uM after 5 hrs by Western blotting analysis; type: cell-based
T1 sequence (whole entry): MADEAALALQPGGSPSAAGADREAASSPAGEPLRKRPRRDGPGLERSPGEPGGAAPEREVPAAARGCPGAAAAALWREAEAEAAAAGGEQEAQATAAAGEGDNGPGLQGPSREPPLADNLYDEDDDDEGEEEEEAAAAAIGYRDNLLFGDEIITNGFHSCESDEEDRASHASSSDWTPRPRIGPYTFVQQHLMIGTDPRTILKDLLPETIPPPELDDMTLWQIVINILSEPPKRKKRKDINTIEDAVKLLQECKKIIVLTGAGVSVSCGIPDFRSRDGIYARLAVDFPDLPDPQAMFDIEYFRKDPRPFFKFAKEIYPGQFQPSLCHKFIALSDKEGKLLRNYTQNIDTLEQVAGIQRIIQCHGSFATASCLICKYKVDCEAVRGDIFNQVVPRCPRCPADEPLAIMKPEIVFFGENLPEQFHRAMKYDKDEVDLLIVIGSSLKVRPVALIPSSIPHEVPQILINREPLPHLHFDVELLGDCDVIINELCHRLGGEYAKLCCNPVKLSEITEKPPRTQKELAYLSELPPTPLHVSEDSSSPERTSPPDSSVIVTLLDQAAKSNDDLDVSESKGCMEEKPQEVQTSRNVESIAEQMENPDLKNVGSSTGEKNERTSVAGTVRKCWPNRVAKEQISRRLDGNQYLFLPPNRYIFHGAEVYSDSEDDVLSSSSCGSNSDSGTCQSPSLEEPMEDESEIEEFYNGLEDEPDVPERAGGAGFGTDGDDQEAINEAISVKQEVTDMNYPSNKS
Summary of the method: (§1)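 ARPE-19 or SH-SY5Y cells seeded 24 h ahead, then given 20 μM compound and 100 μM etoposide together for 5 h before harvest. Acetylated p53 detected by Western blot. Mean ± SEM of 2 independent experiments.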

[3] = target: T2, NAD-dependent protein deacetylase sirtuin-3, mitochondrial (Homo sapiens, UniProt Q9NTG7); assay: Inhibition of human recombinant His-tagged SIRT3 using KI179 as substrate preincubated for 5 mins followed by enzyme addition measured after 1 hr by fluorescence assay
T2 sequence (Q9NTG7 whole entry): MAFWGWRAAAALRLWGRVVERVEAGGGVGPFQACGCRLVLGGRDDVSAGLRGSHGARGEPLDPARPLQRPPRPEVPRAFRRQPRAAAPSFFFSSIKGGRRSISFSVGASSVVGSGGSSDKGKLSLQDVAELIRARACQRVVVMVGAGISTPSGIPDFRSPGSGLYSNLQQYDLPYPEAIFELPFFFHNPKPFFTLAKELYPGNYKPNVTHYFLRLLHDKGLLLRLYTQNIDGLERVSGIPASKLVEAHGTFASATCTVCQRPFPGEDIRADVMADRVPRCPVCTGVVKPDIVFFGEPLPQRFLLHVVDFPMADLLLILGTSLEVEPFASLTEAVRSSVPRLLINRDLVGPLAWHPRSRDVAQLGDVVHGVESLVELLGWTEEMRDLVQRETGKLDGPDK

A549 [4] = assay: Growth inhibition of human A549 cells at >= 50 uM after 48 hrs by sulforhodamine B assay; type: functional, cell-based
MCF7 [5] = assay: Cytotoxicity against human MCF7 cells assessed as cell death at 100 uM after 18 hrs by propidium iodide staining-based FACS flow cytometric analysis; type: functional
[6] = Cytotoxicity against human ARPE19 cells at 20 uM by LDH assay; type: cell-based; settings: arpe-19, 20 µM
[7] = Cytotoxicity against human SH-SY5Y cells at 20 uM by LDH assay; type: cell-based
[8] = target: T3, NAD-dependent protein deacetylase sirtuin-1 (Homo sapiens, UniProt Q96EB6); assay: Inhibition of human recombinant GST-tagged SIRT1 using KI177 as substrate preincubated for 5 mins followed by enzyme addition measured after 1 hr by fluorescence assay
T3 sequence (Q96EB6 whole entry): T1 sequence (whole entry)
Summary of the method: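 Fluor de Lys deacetylation assay. […] Mix preincubated 5 min at room temperature, started with enzyme, run 1 h at 37°C. Developer with 2 mM nicotinamide then added for 45 min at 37°C before fluorescence reading.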

[9] = target: T4, NAD-dependent protein deacetylase sirtuin-2 (Homo sapiens) (UniProt Q8IXJ6); assay: Inhibition of human recombinant GST-tagged SIRT2 using KI179 as substrate at 50 uM preincubated for 5 mins followed by enzyme addition measured after 1 hr by fluorescence assay relative to control
T4 sequence (whole entry): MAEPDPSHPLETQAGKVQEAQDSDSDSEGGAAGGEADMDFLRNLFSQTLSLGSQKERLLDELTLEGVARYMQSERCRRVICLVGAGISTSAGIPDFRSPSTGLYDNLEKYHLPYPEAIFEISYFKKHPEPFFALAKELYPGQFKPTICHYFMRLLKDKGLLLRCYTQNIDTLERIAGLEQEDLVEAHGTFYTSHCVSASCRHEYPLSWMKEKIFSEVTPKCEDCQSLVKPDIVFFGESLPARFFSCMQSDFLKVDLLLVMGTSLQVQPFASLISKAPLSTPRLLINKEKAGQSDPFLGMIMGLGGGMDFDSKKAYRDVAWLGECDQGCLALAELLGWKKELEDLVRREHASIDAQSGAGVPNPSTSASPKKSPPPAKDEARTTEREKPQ
Summary of the method: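 Recombinant GST-SIRT2, Fluor de Lys assay in SIRT assay buffer. Acetylated peptide KI179 at 0.7 Km (Km 198 µM) and NAD+ at 0.9 Km (reported Km 547 µM). Buffer, substrate, NAD+ and compound in DMSO preincubated 5 min at room temperature. Enzyme added to start; 1 h at 37 °C. Developer with 2 mM nicotinamide added; 45 min at 37 °C; fluorescence read. Mean ± SD, ≥3 experiments.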

[10] = target: T1, NAD-dependent protein deacetylase sirtuin-1 (Homo sapiens); assay: Inhibition of SIRT1 in etoposide-induced human ARPE19 cells assessed as increase in p53 acetylation at Lys382 at 20 uM after 5 hrs by Western blotting analysis; type: cell-based; summary of the method: as §1
MCF7 [11] = assay: Growth inhibition of human MCF7 cells at >= 50 uM after 72 hrs by sulforhodamine B assay
A549 [12] = assay: Cytotoxicity against human A549 cells assessed as cell death at 100 uM after 18 hrs by propidium iodide staining-based FACS flow cytometric analysis; type: functional
MCF7 [13] = assay: Cell cycle arrest in human MCF7 cells assessed as accumulation at G1 phase at 100 uM after 18 hrs by propidium iodide staining-based FACS flow cytometric analysis (reference value: 67.6%); type: functional
MCF7 [14] = assay: Cell cycle arrest in human MCF7 cells assessed as accumulation at S phase at 100 uM after 18 hrs by propidium iodide staining-based FACS flow cytometric analysis (reference value: 12.6%); type: functional

## COc1ccc(C(=O)CNC(=O)[C@H](CCCCNC(C)=S)NC(=O)OCc2ccccc2)cc1
A549 [1]
  Activity: 9.4%
[2]
  inhibition: Active
[3]
  IC50: 8.35 µM
A549 [4]
  growth inhibition (GI): Active
MCF7 [5]
  Activity: inactive
[6]
  Activity: Non-toxic
[7]
  Activity: Non-toxic
[8]
  IC50: 0.89 µM
[9]
  inhibition: 97%
[10]
  inhibition: Active
MCF7 [11]
  growth inhibition (GI): Active
A549 [12]
  Activity: inactive
MCF7 [13]
  Activity: 80.5%
MCF7 [14]
  Activity: 5.8%
